The record followed here is ChEMBL document CHEMBL4359883, “4(1H)-quinolone derivatives overcome acquired resistance to anti-microtubule agents by targeting the colchicine site of β-tubulin” (Eur J Med Chem, 2019).

Activity calls are given as the source filed them. The calls are words filed in the database; no cut-off is given here.

For series [1], the species on record is Homo sapiens. Description: Induction of apoptosis in human KBtax cells assessed as cleaved caspase-9 at 30 to 60 nM after 24 hrs by immunoblotting analysis. Format: functional, cell-based. Background: A western blot detects proteins with antibodies after separation by electrophoresis.
For series [2], the species on record is Homo sapiens. Description: Induction of mitotic arrest in human KBtax cells assessed as increase in cyclin-B1 expression at 30 to 60 nM after 24 hrs by immunoblotting analysis. Format: functional, cell-based.
Series [3] in a line: Toxicity in Balb/c mouse xenografted with human KBtax cells assessed as serum BUN level at 8 mg/kg, ip administered 3 times per week and measured after 21 days (reference value: 17.8 +/-1.1 mg/dl). The class given is organism-based. The settings on record: in vivo, 504 h. On the technique in general: A xenograft is tissue or cells of one species grown in another, often human tumour cells in immunodeficient mice.

For series [4], the species on record is Homo sapiens. Description: Induction of mitotic arrest in human KBtax cells assessed as increase in p-HH3 expression at 30 to 60 nM after 24 hrs by immunoblotting analysis. Format: functional, cell-based.
The subject of the next series is MDA-MB-231. Briefly: Antitumour activity against human MDA-MB-231 cells xenografted in Balb/c mouse assessed as tumour size at 4 mg/kg, ip administered three times per week and measured on day 35 (reference value: 218 +/- 20.9 mm3). Format: functional. In short, it runs like this:
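MDA-MB-231 tumours established in the right flank of 6-week-old BALB/c nude mice. Compound dissolved in DMSO was given ip three times weekly, with a DMSO vehicle group. Tumour volume calculated as 0.5W²L, measured before each dose and compared on day 35.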

Series [5] in a line: Toxicity in Balb/c mouse xenografted with human KBtax cells assessed as serum creatinine level at 8 mg/kg, ip administered 3 times per week and measured after 21 days (reference value: 0.22 +/- 0.02 mg/dl). Format: organism-based. The settings on record: in vivo, 504 h.
Series [6] deals with NCI-H1975. Description: Induction of apoptosis in human NCI-H1975 cells assessed as increase in cyclin B1 expression at 25 to 50 nM after 24 hrs by immunoblotting analysis. The class given is functional, cell-based.
Series [7] has as its system CL1-0. Description: Induction of apoptosis in human CL1-0 cells assessed as increase in cytochrome c level in cytosol at 20 to 40 nM after 24 hrs by immunoblotting analysis. Format: functional, cell-based.
Series [8] has as its system NCI-H1975. Description: Induction of mitotic arrest in human NCI-H1975 cells assessed as increase in cyclin B1 expression at 40 to 80 nM after 24 hrs by immunoblotting analysis. The class given is functional, cell-based.
The test system of series [9] is CL1-0. Description: Induction of apoptosis in human CL1-0 cells assessed as cleaved caspase 9 after 24 hrs by immunoblotting analysis. The class given is functional, cell-based.
The test system of series [10] is NCI-H1975. Description: Antiproliferative activity against human NCI-H1975 cells assessed as reduction in colony formation after 14 days by crystal violet staining based assay. The class given is functional, cell-based. In outline: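 Seeded at 1000 cells/well, cultured overnight, then treated with 12.5–200 nM for 14 days. Colonies fixed in 3.7% paraformaldehyde, stained with 0.04% crystal violet and dissolved in DMSO, then absorbance read at 590 nm. Mean ± SD.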

Series [11] concerns NCI-H1975. Briefly: Induction of morphological changes in human NCI-H1975 cells assessed as disruption of mitotic spindle arrangement at 40 nM after 6 hrs by DAPI staining based DAPI staining based confocal microscopic analysis. The class given is functional, cell-based. In outline: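 Cells exposed for 6 h, fixed in 3.7% paraformaldehyde, permeabilized with 0.1% Triton X-100. Stained with anti-α-tubulin (1:1000) overnight at 4 °C, FITC secondary 1 h at 37 °C, nuclei counterstained with DAPI. Imaged by confocal laser scanning microscopy.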

Series [12] in a line: Cytotoxicity against human bronchial epithelial cells assessed as reduction in cell viability after 72 hrs by MTS assay. Format: cell-based. In outline:
(§1)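 Cells plated at 2000 per well, cultured overnight, then exposed to a range of compound concentrations for 72 h. MTS reagent added, 1–4 h at 37 °C, absorbance read at 490 nm. Mean of three determinations.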

Series [13] addresses Tubulin beta (Homo sapiens) (UniProt P68371+Q9H4B7+Q13509+P04350+Q3ZCM7+P07437+Q13885+Q9BVA1+Q9BUF5+A6NNZ2). Briefly: Binding affinity to beta tubulin in human NCI-H1975 cells incubated for overnight by immunoblotting based pull down assay. The class given is cell-based. In outline: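 H1975 lysate in RIPA buffer with protease inhibitors incubated overnight at 4 °C with compound-conjugated magnetic beads or control beads. Beads washed five times with PBS, and bound proteins detected by SDS-PAGE immunoblotting with ECL.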

For series [14], the system named is NCI-H1975. Briefly: Induction of apoptosis in human NCI-H1975 cells assessed as bax protein expression after 24 hrs by immunoblotting analysis. Format: functional, cell-based.
In series [15] the test system is NCI-H1975. Briefly: Cell cycle arrest in human NCI-H1975 cells assessed as increase in cell population at G2/M phase after 24 hrs by propidium iodide-staining based flow cytometry. Format: functional. In short, it runs like this:
(§2)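 Cells treated for 24 h, then trypsinized and fixed overnight in ice-cold 70% ethanol. Stained for 30 min with propidium iodide (10 µg/mL) plus RNase (20 µg/mL), and DNA content measured by flow cytometry. Mean ± SD.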
For orientation: A flow cytometer gives signals particle by particle.

In the next series the test system is HT-29. Description: Antiproliferative activity against human HT-29 cells assessed as reduction in cell viability after 72 hrs by MTS assay. Format: functional, cell-based. To be noted: HT-29, 72 h. In short, it runs like this: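 Cells plated at 2000/well, cultured overnight, then exposed to a range of compound concentrations for 72 h. MTS reagent added for 1–4 h at 37 °C and absorbance read at 490 nm. Cultured in RPMI 1640 or DMEM with 10% heat-inactivated FBS under 5% CO2. Data are the mean of three determinations.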

Series [16] relates to NCI-H1975. Description: Induction of apoptosis in human NCI-H1975 cells assessed as PARP cleavage at 40 nM by immunoblotting analysis. Format: functional, cell-based. To be noted: TDE = time-dependent effect.
Series [17] has as its system CL1-0. Briefly: Cell cycle arrest in human CL1-0 cells assessed as increase in cell population at G2/M phase after 24 hrs by propidium iodide-staining based flow cytometry. The class given is functional. In outline:
as §2

Series [18] relates to CL1-0. Description: Induction of cell cycle arrest in human CL1-0 cells assessed as accumulation at mitotic phase after 24 hrs by high content imaging analysis. The class given is functional, cell-based. In short, it runs like this: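 Cells exposed for 24 h, stained for phospho-histone H3 (S10), and imaged by high-content imaging. Mitotic index taken as the fraction of p-HH3-positive cells. Mean ± SD.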

For series [19], the system named is NCI-H1975. Description: Induction of apoptosis in human NCI-H1975 cells assessed as cleaved caspase 3 expression at 40 nM by immunoblotting analysis. Format: functional, cell-based. The settings on record: TDE = time-dependent effect.
For series [20], the system named is NCI-H1975. Description: Antitumour activity against human NCI-H1975 cells xenografted in Balb/c mouse assessed as reduction in tumour size at 8 mg/kg, ip administered 3 times per week and measured on day 25 (reference value: 1749 +/- 234.5 mm3). Format: functional.
Series [21] deals with CL1-0. Description: Induction of apoptosis in human CL1-0 cells assessed as PARP cleavage at 20 nM by immunoblotting analysis. To be noted: TDE = time-dependent effect. Format: functional, cell-based.
The target in the next series is Tubulin (Homo sapiens) (UniProt P68371+Q9H4B7+P0DPH7+P68366+Q13509+Q71U36+P04350+Q3ZCM7+P07437+P68363+Q9BQE3+Q6PEY2+Q13885+Q9BVA1+Q9BUF5). Briefly: Binding affinity to tubulin (unknown origin) assessed as increase complex formation with compound by SPR analysis. The class given is protein-complex assay. In outline: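 Biotin-tubulin (50 µg/mL) captured on a streptavidin chip to about 3,000 RU, with remaining sites blocked by biocytin and a free flow cell as reference. Compound injected at different concentrations in HBS-EP+ (pH 7.4) at 25 °C. KD obtained from steady-state fitting.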

Series [22] concerns CL1-0. Description: Induction of apoptosis in human CL1-0 cells assessed as caspase 8 activation at 20 to 40 nM after 24 hrs by immunoblotting analysis. Format: functional, cell-based.
A short description of series [23]: Cytotoxicity against human NHFB cells assessed as reduction in cell viability after 72 hrs by MTS assay. The class given is cell-based. In outline: as §1

What is called IC50 is the concentration that gives 50% inhibition.

In the case of `CCOC(=O)c1ccc2[nH]c(-c3cccc(F)c3)cc(=O)c2c1`, the outcome in the series filed under Homo sapiens [1], in the series listed under Homo sapiens [2], in the series listed under Homo sapiens [4] and in the series on NCI-H1975 [6] was Active. The Activity in series [3] is 18.2 mg/dL; with MDA-MB-231 it was 105 mm3; in series [5], 0.26 mg/dL.

On to `CCOC(=O)c1ccc2nc(-c3ccccc3)cc(O)c2c1`, for which the outcome (in the series with CL1-0 [7]; in the series on NCI-H1975 [8]; in the series with NCI-H1975 [10]; in the series on NCI-H1975 [11]; in [13]) was Active. Besides, the Activity result in the series on CL1-0 [9] was “Dose-dependent effect”; with NCI-H1975 [14], “Dose-dependent effect”; in the series with NCI-H1975 [15], “Dose-dependent effect”; with NCI-H1975 [16], “Tde”; with CL1-0 [17], “Dose-dependent effect”; with CL1-0 [18] it was “Dose-dependent effect”. The Activity entry in the series on NCI-H1975 [19] was “Tde”; in the series with NCI-H1975 [20], 587.2 mm3; in the series with CL1-0 [21] it was “Tde”; on Tubulin (Homo sapiens), “Dose-dependent effect”. Also, the IC50 in series [12] is more than 10 µM; in the series on HT-29, 0.048 µM; in series [23] it was more than 10 µM. The result in the series on CL1-0 [22] was inactive.
